Results taken from the M2OR odorant receptor database.

What follows are compounds tested against T1, OR51L1 (Homo sapiens) (UniProt Q8NGJ5). Conditions: stereoisomer not certain.
T1 sequence (whole entry): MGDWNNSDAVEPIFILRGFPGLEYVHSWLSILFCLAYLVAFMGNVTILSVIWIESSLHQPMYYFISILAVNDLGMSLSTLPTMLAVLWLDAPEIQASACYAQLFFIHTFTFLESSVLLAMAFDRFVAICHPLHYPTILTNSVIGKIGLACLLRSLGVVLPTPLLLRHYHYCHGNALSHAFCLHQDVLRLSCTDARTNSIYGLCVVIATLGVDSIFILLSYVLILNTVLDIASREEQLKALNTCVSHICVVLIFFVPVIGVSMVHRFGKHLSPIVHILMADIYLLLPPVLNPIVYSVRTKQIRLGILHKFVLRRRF
Method in brief: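 Each receptor–molecule pair is labelled responsive or non-responsive (inactive) according to whether the original authors judged the measured signal statistically different from baseline. The data were taken from the main text and supplementary material of published papers and checked for typos and inconsistencies. Assay methods differed by source, with transient luciferase assays in mammalian cell lines being common.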
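Note: active if original authors judged signal statistically different from baseline.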

Odorant receptor agonist call, inactive:
CCCCCCCC(=O)[O-].[H+]
C=C(C)C1CCC(C)C(=O)C1 (stereo not given)
C=CCOC(=O)CCCCCC
CCCCCCC(C)=O
CCCCCCCCO
CC(=O)OCc1ccccc1
CCCCCO
CC(=O)Oc1ccccc1
CCCCCCCCCS
CCCCCCCO
CCCCCOC(=O)CCCCC
CCCCCC1=C(C)CCC1=O
CC(=O)OCC=C(C)C
CCCCCCCCCC(=O)[O-].[H+]
CCC(=O)C(=O)CC
CCCCCCOC(C)=O
CCCC(=O)C(C)=O
CCCCCCO
CCCCOC(=O)C(C)OC(=O)CCC (stereo not given)
CCC(C(=O)O)c1ccccc1 (stereo not given)
O=C1Cc2ccccc2O1
CCOC(=O)C(C)C
CCCCC(=O)O
CC(C)=CCCC(C)CCO (stereo not given)
COc1cc(C(=O)O)ccc1O
CCCCCCCCC(=O)O
CCC(=O)O
CCCCCCCCCO
O=C1CCOc2ccccc21
CCCCCCCCS
